Screening results from PubChem.
ARFGAP1 inh = rat ARFGAP1 inhibition; Q62848; Arfgap1-stimulated ARF1 GTP hydrolysis, GDP FP detection; inhibition, % at 16.5 µM; hit rate 0.26% among 360,000; AID 651572;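 active means inhibition above a per-plate limit, mean inhibition of low control wells plus 3 SD, cut at about 25% in these data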
Target sequence (Q62848 1-136 limits assumed): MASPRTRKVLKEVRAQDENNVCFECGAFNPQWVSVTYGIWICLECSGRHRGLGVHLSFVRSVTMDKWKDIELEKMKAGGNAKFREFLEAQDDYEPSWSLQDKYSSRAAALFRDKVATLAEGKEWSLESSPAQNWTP
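Replicates: Single well per compound | Assay system: Truncated rat Arfgap1 GAP domain | Control set: No-Arfgap1 wells (100%) versus DMSO full-reaction wells (0%) | Times: Enzyme reaction 120 min at 25 °C after 20 min preincubation | Reagent: Human ARF1(Δ1-17)-GTP substrate | Measured by: Tracer-displacement fluorescence polarization with EDTA stop, 620/688 nm | Measure: Percent inhibition of Arfgap1-stimulated GTP hydrolysis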
rCAG binder = binds r(CAG) RNA repeats | r(CAG) RNA repeat, TO-PRO-1 dye displacement fluorescence | hit rate 1.3% among 370,000 | inhibition, % at 3 µM;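 active means inhibition above the plate cutoff, the mean of all test compounds on that plate plus 3 SD, cut at about 35% in these data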;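 further: higher means more dye released from RNA so lower well fluorescence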
ASAP1 GAP inh = inhibitors of human ASAP1 ArfGAP activity; inhibition, % at 16.5 µM; hit rate 0.19% among 360,000; ASAP1-stimulated ARF1 GTP hydrolysis, GDP FP detection; in the data active means inhibition above about 25%
Target sequence (Q9ULH1 325-724 limits assumed): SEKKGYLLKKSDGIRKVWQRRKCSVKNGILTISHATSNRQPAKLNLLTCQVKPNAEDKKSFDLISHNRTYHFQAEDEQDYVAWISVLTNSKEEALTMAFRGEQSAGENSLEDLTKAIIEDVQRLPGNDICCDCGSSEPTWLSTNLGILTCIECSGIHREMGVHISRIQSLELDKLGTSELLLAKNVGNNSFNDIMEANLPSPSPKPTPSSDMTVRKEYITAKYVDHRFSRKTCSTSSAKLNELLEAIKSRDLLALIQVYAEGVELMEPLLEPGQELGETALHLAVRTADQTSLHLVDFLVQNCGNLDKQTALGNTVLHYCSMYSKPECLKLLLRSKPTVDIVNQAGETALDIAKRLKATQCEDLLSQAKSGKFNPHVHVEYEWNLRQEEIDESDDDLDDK
NadD block = inhibitors of Staphylococcus aureus NadD; purified NadD enzyme, colorimetric absorbance read-out; inhibition, % at 20 µM; hit rate 0.78% among 360,000; in the data active means inhibition above about 26%
NadD conf = confirmation of Staphylococcus aureus NadD inhibitors | shares compounds with NadD block | purified S. aureus NadD, colorimetric enzyme assay | inhibition, % at 20 µM | hit rate 13% among 2,000 | AID 624309; in the data active means inhibition mostly above about 42%, no sharp cut-off; inactive means mostly below about 42%
Numbers stand for hits; 0 = inactive; - = no result given; ! = a repeat was not active. Rows were chosen to be rich in hits. Some 2.2% of all compounds tested hit in one or more screens of this group.

SMILES	ARFGAP1 inh	rCAG binder	ASAP1 GAP inh	NadD block	NadD conf
CN(C)c1ccnc2c[cH-]cc12.[Fe].c1ccc(-[c-]2[c-](-c3ccccc3)[c-](-c3ccccc3)[c-](-c3ccccc3)[c-]2-c2ccccc2)cc1 (centres undefined)	0	0	0	29	0
CC1(C(=O)NS(=O)(=O)c2cccc(Cl)c2)CCN1C(=O)Cc1ccsc1 (centres undefined)	0	0	0	0	-
Cc1ccc2[nH]c(C)c(CCNC(=O)c3cc4cc([N+](=O)[O-])ccc4oc3=O)c2c1	0	0	0	33	0
Cc1noc(NS(=O)(=O)c2ccc(NC(=O)CSc3n[nH]c(-c4ccccc4)n3)cc2)c1C	0	0	0	0	-
C=C(C)CN(CC)c1nc(N)c2c(N)nc3c(c2c1C#N)CC(=O)N3C12CC3CC(CC(C3)C1)C2	0	0	0	35	0
COc1ccc(S(=O)(=O)Nc2cccc(-c3ccc(N4CCCCCC4)nn3)c2)c(OC)c1	0	0	0	28.2	0
Cc1ccc(S(=O)(=O)Nc2cccc(-c3ccc(N4CCCCCC4)nn3)c2)cc1	0	0	0	33.8	0
CCOC(=O)N1CCN(C(=O)C[C@H]2C[C@@]3(C(=O)OC)C(=C[C@H](C(C)C)O[C@@H]3C3CC3)N(CCc3ccc(OC)c(OC)c3)C2=O)CC1	-	0	-	-	-
CCOc1ccc(CCN2C(=S)N([C@@H](Cc3ccccc3)CN3CCCC3CN3C(=S)NC[C@@H]3Cc3ccccc3)C[C@@H]2Cc2ccc(O)cc2)cc1 (some centres undefined)	0	0	0	50	0
Cc1nn(Cc2ccccc2)c(C)c1NC(=O)CSc1nc(-c2ccccc2)nc2c1cnn2-c1ccccc1	0	0	0	0	-
Cc1c(NC(=O)/C(C#N)=C/c2ccc(-c3ccc(Cl)c(Cl)c3)o2)c(=O)n(-c2ccccc2)n1C	0	0	0	33	0
COc1ccc(NC(=O)N(C)C[C@H]2Oc3ccc(NC(=O)c4ccncc4)cc3C(=O)N([C@H](C)CO)C[C@@H]2C)cc1	0	0	0	40	41
C[C@H](CO)N1C[C@H](C)[C@@H](CN(C)S(=O)(=O)c2ccccc2)Oc2ccc(NC(=O)Nc3ccc(C(F)(F)F)cc3)cc2C1=O	0	0	0	35	0
Nc1nc2ccccc2cc1C(=O)NCCCCc1ccccc1	-	-	-	0	-
CCCOc1ccc(N2C(=O)CC(SC(=N)N3N=C(c4ccccc4)CC3c3ccccc3)C2=O)cc1 (centres undefined)	0	0	0	43.4	0
CCOCC(=O)Nc1nc2ccc(S(C)(=O)=O)cc2s1	0	0	0	0	-
CCc1c(Cc2ccccc2)ncn1CCc1ccccc1OC	0	0	0	-	-
O=[N+]([O-])c1ccc(N=Nc2c(Cl)cc(O)cc2Cl)cc1	0	0	0	0	-
O=[N+]([O-])c1ccc(NC2CCCC2)cc1	0	0	0	0	-
Cc1ccc(NC(=O)c2ncn(CCCN(CCCn3cnc(C(=O)Nc4ccc(C)c(C)c4)n3)Cc3ccc4[nH]ccc4c3)n2)cc1C	0	0	0	39	0
COc1ccccc1NC(=O)C(=O)NNC(=O)COc1ccc2ccccc2c1	0	0	0	34	0
O=C(c1cccc(S(=O)(=O)Nc2ccccc2Cl)c1)N1CCC1	0	0	0	0	-
Cc1[nH]c2ccccc2c1/C=C/c1nc2ccccc2c(=O)n1-c1ccc([N+](=O)[O-])cc1	0	0	0	34	0
COc1ccc(NC(=O)c2cc3c(C)nn(-c4ccccc4)c3s2)cc1	-	0	-	-	-
O=C(NCCCN1CCOCC1)c1ccccc1NS(=O)(=O)c1cc([N+](=O)[O-])ccc1Cl	0	0	0	0	-
SMILES	ARFGAP1 inh	rCAG binder	ASAP1 GAP inh	NadD block	NadD conf
CC(C)Sc1nc2sc3c(c2c2nnc(SCC(=O)NCc4ccco4)n12)CCCC3	0	0	0	38	0
COc1ccc(OC)c(S(=O)(=O)Nc2cccc(-c3ccc(N4CCCCCC4)nn3)c2)c1	0	0	0	35.7	0
CN1CCN(c2ccc3c(c2)Oc2ccccc2CN(Cc2cn(Cc4ccc(F)cc4)nn2)S3(=O)=O)CC1	-	0	-	-	-
COc1ccc(Br)cc1CNC(=O)CN1C(=O)C(c2ccccc2)Oc2cccnc21 (centres undefined)	0	0	0	59	52
N#Cc1cccnc1N1CCN(C(=O)c2cccc3c2C(=O)c2ccc(-c4ccc(F)cc4OCc4ccccc4)cc2S3(=O)=O)CC1	0	0	0	31	0
COC(=O)[C@H](Cc1ccccc1)NP(=O)(OC)[C@@H](C)NC(=O)OCc1ccccc1 (some centres undefined)	-	0	-	-	-
Cc1[nH]nc2c1C(c1cccc(C(F)(F)F)c1)N(Cc1ccccc1)C2=O (centres undefined)	0	0	0	-	-
COc1ccc(NC(=O)CSC2=C(C#N)C(c3ccco3)C(C(=O)Nc3nc4ccccc4s3)=C(C)N2)cc1 (centres undefined)	0	0	0	38	0
C#CCn1c(=NC(=O)c2sc3ccccc3c2Cl)sc2cc(S(N)(=O)=O)ccc21	82	0	0	39	0
O=C1N=C(N2CCN(c3ccccc3)CC2)S/C1=C\c1ccco1	0	0	0	0	-
CN(c1ccccc1)S(=O)(=O)c1ccc(Cl)c(C(=O)Nc2ccc(-c3nc4ccccc4[nH]3)cc2)c1	0	0	0	33	0
COc1cc(OC)cc(C2=Cc3ccc(OC)cc3C(CC(C)=O)N2c2ccc(-c3cncnc3)cc2)c1 (centres undefined)	0	0	0	0	-
O=C(CSc1nc(C2CC2)nc2sc3c(c12)CCCC3)NCc1ccco1	0	0	0	0	-
CC(C)C[C@H]1CN([C@@H](Cc2ccccc2)CN2CCC[C@H]2CN2C(=O)C(=O)NC[C@@H]2Cc2ccc(O)cc2)C(=O)C(=O)N1CC1CCCCCC1	0	0	0	36.4	0
CCOC(=O)C1=C(C)N=c2sc(=Cc3cc(Cl)c(OCC(=O)O)c(OC)c3)c(=O)n2C1c1ccccc1Cl (centres undefined)	0	0	0	30	0
CCCCNC(=O)C1=C(N)C(C(=O)Nc2ccc(C)c(S(=O)(=O)N3CCCCC3)c2)SC1=Nc1ccc(C)cc1C (centres undefined)	0	0	0	40	0
C#CCOCCOCCOCCNc1nc(N2CCOCC2)nc(N2CCN(C(=O)CCCCCCCCCCNC(=O)[C@@H]([C@H](C)CC)n3cc(CCCCCN)nn3)CC2)n1	0	0	0	0	-
O=S(=O)(c1ccccc1)N1CCCc2nc(-c3ccc(Br)cc3)ccc21	0	0	0	-	-
COc1ccc(Cn2c(NC(=O)c3ccccc3)nc(Cc3ccccc3)c2-c2ccccc2)c(OC)c1	-	0	-	-	-
CCOc1ccccc1C(N)=O	0	0	0	0	-
COc1ccc2cc(-c3cc(C(=O)OCC(=O)Nc4c(C)n(C)n(-c5ccccc5)c4=O)c4ccccc4n3)ccc2c1	0	0	0	40.4	0
Cc1ccc(C(C)C)c(OCc2ccc(C(=O)N/N=C/c3ccc(C(=O)O)cc3)cc2)c1	0	0	0	30	0
CC(C)C[C@H]1COc2ccc(Cl)cc2S(=O)(=O)N1	0	0	0	-	-
